According to the RNAGym collection of RNA variant scans (doi:10.1126/science.aae0568):
This sample holds only a part of the variants without activity.

B1: tRNA (parent)
chain: GUUCCGUUGGCGUAAUGGUAACGCGUCUCCCUCCUAAGGAGAAGACUGCGGGUUCGAGUCCCGUACGGAACG

Variants of: B1
Assay: yeast fitness relative to wild type (ratio to wild type); higher = fitter; tRNA-Arg(CCU), competitive growth, 37 C, YPD
Summary of the method: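 Variants of the tRNA-Arg(CCU) gene, chemically synthesised with a 3% per-site mutation rate at 69 sites, were placed at the native genomic locus in Saccharomyces cerevisiae. The pooled strains were competed in YPD at 37°C for 24 hours in six parallel replicates. Gene amplicons from the start population and from each end population were read by 100-nucleotide paired-end sequencing. Darwinian fitness relative to wild type came from changes in genotype frequencies; genotypes needed ≥ 100 starting reads, and estimates < 0.5 were set to 0.5.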

| Variant | yeast fitness |
| --- | --- |
| GUUACGUUGGCGUAAUGGUAACGCGUCUUCUUCCUAAGGAGAAGACUGCGGGUGCGAGUCCCGUUCAGAACG | ≤ 0.5 |
| GUUACGUUGGCGUAAUGGUAACGCGUCUUCCUCCUAAGGAGAAGACUGCGGCUUCGAGUCCCGUACGGAACG | ≤ 0.5 |
| GUUACGUUGGCGUAAUGGUAACGCGUCUCACUCCUACGGAGAAGACUGCGGGUUCGAAUCCCGUACGGAUCG | ≤ 0.5 |
| GUUACGUUGGCGUAAUGGUAACGCGUCUCACUCCUAAGGAGAAGACUCCGGGUUCGAGUCCCGUACGGAACG | ≤ 0.5 |
| GUUACGUUGGCGUAAUGGUAACGCGUCUCGCUCCUAAGGCGAAGACUGCGGGUUAGACUCCCGUUCGGAUCG | ≤ 0.5 |
| GUUACGUUGGCGUAAUGGUAACGCGUCUCGCUCCUAAGGUGAAGACUGUGGGUUCGAGUCCCGUACGGAACG | ≤ 0.5 |
| GUUACGUUGGCGUAAUGGUAACGCGUCUCGCUCCUAAGGUGAAGACUGCGGGUUCGAGUGCCCUACGGAACG | ≤ 0.5 |
| GUUACGUUGGCGUAAUGGUAACGCGUCUCGCUCCUAAGGAGAAGACCGGGGGUUCGAGUCCCGUACGGAACG | ≤ 0.5 |
| GUUACGUUGGCGUAAUGGUAACGCGUCUCUCUCCUAAGGAGAAGACUGCGGGUUCGAGUCCCGUACGGAACG | 0.756 |
| GUUACGUUGGCGUAAUGGUAACGCGUCUCUCUCCUAAGGAGAAGACUGCGGGUACGAGUCCCGUACGGAACG | ≤ 0.5 |
| GUUACGUUGGCGUAAUGGUAACGCGUCUCUCUCCUAAGGAGAAGACUGCGGGUUCGAGACCCGUACGGAACG | ≤ 0.5 |
| GUUACGUUGGCGUAAUGGUAACGCGUCUCCAUCCUAAGGAGAAGUCUGCGGGUUCGAGUCCCGUACGGAACG | ≤ 0.5 |
| GUUACGUUGGCGUAAUGGUAACGCGUCUCCAACCUAAGGAGAAGACUGCGGGUUCGAGUCCCGUACGGAACG | ≤ 0.5 |
| GUUACGUUGGCGUAAUGGUAACGCGUCUCCAUCCCAAGGAGAAGUCUGCGGGUUCGAGUCCCGUACGGUACG | ≤ 0.5 |
| GUUACGUUGGCGUAAUGGUAACGCGUCUCCGUCCUAAGGUGAAGACUGCGGGUUCGAGUCCCGAACGGAACG | ≤ 0.5 |
| GUUACGUUGGCGUAAUGGUAACGCGUCUCCGUCCUAAGGAGAAGGCUGCCGGUUCGAGUCCCAUACGGAACG | ≤ 0.5 |
| GUUACGUUGGCGUAAUGGUAACGCGUCUCCGUCCUAAGGAGAAGACUGCGGGUUAGAGUCCCGUACGGAACG | 0.534 |
| GUUACGUUGGCGUAAUGGUAACGCGUCUCCGUCCUAAGGAGAAGACUGCGGGUUCGAGUCCUGUACGGAACG | 0.71 |
| GUUACGUUGGCGUAAUGGUAACGCGUCUCCGUCCUAAGGAGAAGACUGCGCGUUCGAGUCCCGUACGGAACG | 0.524 |
| GUUACGUUGGCGUAAUGGUAACGCGUCUCCGUCCUAAGGAGAAGACUGCGCGUUCGAGUCCCGUAAGGAACG | ≤ 0.5 |
| GUUACGUUGGCGUAAUGGUAACGCGUCUCCUUCCUAAGGAGAAGACUGCGGGUUCGAGUCCCGUACGGAACG | 0.864 |
| GUUACGUUGGCGUAAUGGUAACGCGUCUCCUUCCUAAGGAGCAGACUGCGGGUUCGAGUCCCGUACGGAACG | 0.572 |
| GUUACGUUGGCGUAAUGGUAACGCGUCUCCUUCCUAAGGAGUAGACUGCGGGUUCGAGUCCCGUACGGAACG | 0.618 |
| GUUACGUUGGCGUAAUGGUAACGCGUCUCCUUCCUAAGGAGAAGACUGCGGGUUCGAGUCUCGUACGGAACG | ≤ 0.5 |
| GUUACGUUGGCGUAAUGGUAACGCGUCUCCUUCCUAAGGAGAAGACUGCGAGUUCGAGUCCCGUACGGAGCG | ≤ 0.5 |

| Variant | yeast fitness |
| --- | --- |
| GUUACGUUGGCGUAAUGGUAACGCGUCUCCUUCCCAAGGAGAAGACUGCGGGUUCGAGUCCCGUACGGAACG | ≤ 0.5 |
| GUUACGUUGGCGUAAUGGUAACGCGUCUCCCUACUCAGGAGAAGACUGCGGGUUCGAGUCCCGUACAGAACG | ≤ 0.5 |
| GUUACGUUGGCGUAAUGGUAACGCGUCUCCCUACUAAGGUGAAGACUGCGGGUUCGAGUCCCGUACGGAGCG | ≤ 0.5 |
| GUUACGUUGGCGUAAUGGUAACGCGUCUCCCUACUAAGGAGAAGACUGCGGGUUCGAGUCCCGUGCGGAACG | ≤ 0.5 |
| GUUACGUUGGCGUAAUGGUAACGCGUCUCCCUAUUAAGCAGAAGACUGCGGGUACGAGUCCCGUACGGAACG | ≤ 0.5 |
| GUUACGUUGGCGUAAUGGUAACGCGUCUCCCUACUAAGGAGAAGACUGCGGGUUCGAGUACCACACGGAACG | ≤ 0.5 |
| GUUACGUUGGCGUAAUGGUAACGCGUCUCCCUACUAAGGAGAAGACUGCGGGUUCGAGUCCAGUACGGAACG | 0.668 |
| GUUACGUUGGCGUAAUGGUAACGCGUCUCCCUACUAAGCAGAAGACUGUGGGUACGAGUCCCGUACGGAUCG | ≤ 0.5 |
| GUUACGUUGGCGUAAUGGUAACGCGUCUCCCUACUAAGCAGAAGACUGCGCGUUCGAGUCCUGUACGGCACG | ≤ 0.5 |
| GUUACGUUGGCGUAAUGGUAACGCGUCUCCCUGCUAAGGACAAGACUGCGGGUUCCAAUCCCCUUCGGAACG | ≤ 0.5 |
| GUUACGUUGGCGUAAUGGUAACGCGUCUCCCUUCUCAGGGGAAGACUGCGGGUUCGAGUCCCGUACGGAACG | ≤ 0.5 |
| GUUACGUUGGCGUAAUGGUAACGCGUCUCCCUUCUAAGGAGAAGACUGCGGGUUCGGGUCCCGUAGGGAACG | ≤ 0.5 |
| GUUACGUUGGCGUAAUGGUAACGCGUCUCCCUUCUAAGGAGAAGACUGCGGGUUCGAGUGCCGUACGGAACG | 0.601 |
| GUUACGUUGGCGUAAUGGUAACGCGUCUCCCUCGUAAGGAGAAGACUGCGGGUUCGAGUCCCGUACGGAACG | 0.563 |
| GUUACGUUGGCGUAAUGGUAACGCGUCUCCCUCGUAAGGUGAAGACAGCGGGUUCGAGUCCCGUACCGAACG | 0.55 |
| GUUACGUUGGCGUAAUGGUAACGCGUCUCCCUCGUAAGGAGAAGACUGCGGGUUCGAGUCCAGUAUGGAACG | ≤ 0.5 |
| GUUACGUUGGCGUAAUGGUAACGCGUCUCCCUCGUAACGAGAAGACUGCGGGUUCGAGUCCCGUACGGAACG | ≤ 0.5 |
| GUUACGUUGGCGUAAUGGUAACGCGUCUCCCUCGUAAGGAGAAGACUGCGGGUUCGAGUCCCGUACGAAACG | ≤ 0.5 |
| GUUACGUUGGCGUAAUGGUAACGCGUCUCCCUCUUAAGGAGAAGACUGCGGGUUCGUGUCCCGUACGGAACG | ≤ 0.5 |
| GUUACGUUGGCGUAAUGGUAACGCGUCUCCCUCUUAACGAGAAGACUGGGGGUUCGAGUCCCGUACGGAACG | ≤ 0.5 |
| GUUACGUUGGCGUAAUGGUAACGCGUCUCCCUCUUAAGGAGAAGACUGCGCGUUCGCGUCCCGUACGGAACG | ≤ 0.5 |
| GUUACGUUGGCGUAAUGGUAACGCGUCUCCCUCCUAAGGAGAAGAAUGCGGGUUCGAGUCCCGUACGGAACG | 0.997 |
| GUUACGUUGGCGUAAUGGUAACGCGUCUCCCUCCUAAGGAGAAGAAUGCGGGUUCAAGUCCCGUACGGAACG | 0.736 |
| GUUACGUUGGCGUAAUGGUAACGCGUCUCCCUCCUAAGGAGAAGAUUGCGGGUUCGAGUCCCGUACGGAACG | 0.903 |
| GUUACGUUGGCGUAAUGGUAACGCGUCUCCCUCCUAAGGAGAAGAUUGCGGGUUCGCGUCCCGUACGGAACG | 0.529 |

| Variant | yeast fitness |
| --- | --- |
| GUUACGUUGGCGUAAUGGUAACGCGUCUCCCUCCUAAGGAGAAGAUCGCGGGUUUGAGUCCCGUACGGAACG | ≤ 0.5 |
| GUUACGUUGGCGUAAUGGUAACGCGUCUCCCUCCUAAGGAGAAGACUGAGGGUUCGAAUCCCGUACGGAACG | ≤ 0.5 |
| GUUACGUUGGCGUAAUGGUAACGCGUCUCCCUCCUAAGGAGAAGACUGGGGGUUCGAGUCCCGUACGGAACG | 0.704 |
| GUUACGUUGGCGUAAUGGUAACGCGUCUCCCUCCUAAGGAGAAGACUGUGGGUUCGAGUCCCGUACGGAACG | 0.877 |
| GUUACGUUGGCGUAAUGGUAACGCGUCUCCCUCCUAAGGAGAAGACUGUGGGUUCGAGUCCCGUACGGCACG | 0.555 |
| GUUACGUUGGCGUAAUGGUAACGCGUCUCCCUCCUAAGGAGAAGACUGCGGGUUAGAGUCCCGUACGGAACG | 0.587 |
| GUUACGUUGGCGUAAUGGUAACGCGUCUCCCUCCUAAGGAGAAGACUGCGGGUUUGUGUCCCGGACGGAACG | ≤ 0.5 |
| GUUACGUUGGCGUAAUGGUAACGCGUCUCCCUCCUAAGGAGAAGACUGCGGGUUCGAGUCGCAUACGGAACG | ≤ 0.5 |
| GUUACGUUGGCGUAAUGGUAACGCGUCUCCCUCCUAAGGAGAAGACUGCGGGUUCGAGUCUCGUACGAAACG | 0.541 |
| GUUACGUUGGCGUAAUGGUAACGCGUCUCCCUCCUAAGGAGAAGACUGCGGGUUCGAGUCCAGUACGGAACG | 0.675 |
| GUUACGUUGGCGUAAUGGUAACGCGUCUCCCUCCUAAGGAGAAGACUGCGGGUUCGAGUCCGGUAUGGAACG | ≤ 0.5 |
| GUUACGUUGGCGUAAUGGUAACGCGUCUCCCUCCUAAGGAGAAGACUGCGGGUUCGAGUCCUGUACGGAACG | 0.852 |
| GUUACGUUGGCGUAAUGGUAACGCGUCUCCCUCCUAAGGAGAAGACUGCGGGUUCGAGUCCCGUAUGGCACG | 0.585 |
| GUUACAUUGGCGUAAUGGUAACGCGUCUCCCUCCUAAGGAGAAGACUGCGGGUUCGAGUCCCGUACGGAACG | 0.706 |
| GUUACAUUGGCGUGAUGGUAACGCGUCUCCCUCCUAAGGAGAAGACUGCGGGUUCGAGUCCCGUGCGGAACG | ≤ 0.5 |
| GUUACAUUGGCGUAAUGGUAACGCGUCUCCCUCCUAAGGAGAAGUCUGCGGGUUCGAAUCCCGUGCGGAACG | ≤ 0.5 |
| GUUACAUUGGCGUAAUGGUAACGCGUCUCCCUCCUAAGGAGAAGACUGCGGGUUCGAGUCCCGUUCGGAACG | 0.539 |
| GUUACAUUGGCGUAAUGGUAACGCGUCUCCCUCCUAAGGAGAAGACUGCGGGUUCGAGUCCCGUACGGUACG | 0.623 |
| GUUACAUUGGAGUAAUGGUAAUGCGUCUUCCUCCUAAGGAGAAGACUGCGGGUUAGAGUCCCGUACGGAACG | ≤ 0.5 |
| GUUACAUUGGCGUAAUGGUAACGCGUCUGCCUCCUAAGGAGAAGACUGCGGGUUCGAGUCCCGUACGGAACG | 0.549 |
| GUUACAUUGGCGUAAUGGUAACGCGUCUGCCUCCUAAGGAGAAGACUGCGGGUUCGGGUCCCGUACGGAACG | 0.535 |
| GUUACAUUGGCGUAAUGGUAACGCGUCUCCCUUCUAAGGAGAAGACUGCGGGCUCGAGUCCCGUACGGAACG | ≤ 0.5 |
| GUUACAUUGGCGUAAUGGUAACACGUCUCCCUCCUAAGGAGAAGACUGAGGGUUCGAGCCCUGUUCGGACCG | ≤ 0.5 |
| GUUACAUUGGCGUAAUGGUAACGCGUCUCCCUCCUAAGGAGAAGACUGCGGCUUCGCGUCCCCUACGGAACG | 0.537 |
| GUUACAUUGGCGUAAUGGUAACGCGUCUCCCUCCUAAGGAGAAGACUGCGGGAUCGAGUCCCGUUCGGAACG | ≤ 0.5 |
